Assay results published in ChEMBL document CHEMBL1144702, “Synthesis and structure-activity relationship studies on tryprostatin A, an inhibitor of breast cancer resistance protein” (Bioorg Med Chem, 2008).
Calls of active or inactive are those of the source. No cut-off for these calls is given here.

Assays:
CCRF-CEM = assay: Cytotoxicity against human CCRF-CEM cells; type: functional
MOLT-4 = assay: Cytotoxicity against human MOLT4 cells; type: functional
OVCAR-3 = assay: Cytotoxicity against human OVCAR-3 cells; type: functional
IGROV-1 = assay: Cytotoxicity against human IGROV1 cells; type: functional
[1] = Cytotoxicity against human HL60 (TB) cells; type: functional; conditions: HL-60
[2] = Inhibition of tubulin polymerization in presence of microtubule-associated proteins at 60 uM
Method in brief: (§1)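 Tubulin containing MAPs in PME buffer (100 mM PIPES pH 6.9, 2 mM EGTA, 1 mM MgSO4) with GTP and drug in DMSO, tubulin added last; 37 °C, absorbance change at 351 nm over 10 min. Drug concentration varied across runs for delta absorbance versus concentration curves; colchicine standard curves made for each tubulin batch.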

HT-29 = assay: Cytotoxicity against human HT29 cells; type: functional
HOP-92 = assay: Cytotoxicity against human HOP92 cells; type: functional
PC-3 [3] = assay: Cytotoxicity against human PC3 cells at 100 uM after 72 hrs by Cell Titer 96 Aqueous Non-Radioactive assay; type: functional; conditions: PC-3, 72 h, read-out: Inhibition
Method in brief: (§2)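 MCF7, NCI-H520 or PC-3 cells (RPMI-1640, 10% FBS) plated 1 × 10^4/well, 24 h at 37 °C, exposed 72 h to drug at 10 or 100 μM in DMSO or EtOH vehicle (controls usually 0.2%). Survival by MTS/PMS formazan absorbance at 490 nm, plate blank subtracted, as percent of vehicle wells; quadruplicate; etoposide or m-AMSA positive controls.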

MCF7 [4] = assay: Cytotoxicity against human MCF7 cells after 72 hrs by Cell Titer 96 Aqueous Non-Radioactive assay; type: functional; conditions: MCF7, 72 h
Method in brief: (§3)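 MCF7, NCI-H520 and PC-3 cells in RPMI-1640 + 10% FBS, 2 mM L-glutamine, 0.1 mM non-essential amino acids; 1 × 10^4 cells/well, 24 h at 37 °C, then drug in DMSO or EtOH (<1%) for 72 h. Cells under 50% survival at 100 μM retested over further concentrations for GI50. MTS/PMS read at 490 nm, blank subtracted, versus vehicle wells; quadruplicate or more.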

RPMI-8226 = assay: Cytotoxicity against human RPMI8226 cells; type: functional
UO-31 = assay: Cytotoxicity against human UO31 cells; type: functional
COLO 205 = assay: Cytotoxicity against human COLO205 cells; type: functional
BT-549 = assay: Cytotoxicity against human BT549 cells; type: functional
SR = assay: Cytotoxicity against human SR cells; type: functional
[5] = Cytotoxicity against human H520 cells at 10 uM after 72 hrs by Cell Titer 96 Aqueous Non-Radioactive assay; type: functional; conditions: NCI-H520, 72 h, read-out: Inhibition; method in brief: as §2
[6] = Cytotoxicity against human H520 cells at 100 uM after 72 hrs by Cell Titer 96 Aqueous Non-Radioactive assay; type: functional; conditions: NCI-H520, 72 h, read-out: Inhibition; method in brief: as §2
EKVX = assay: Cytotoxicity against human EKVX cells; type: functional
MCF7 [7] = assay: Cytotoxicity against human MCF7 cells at 100 uM after 72 hrs by Cell Titer 96 Aqueous Non-Radioactive assay; type: functional; conditions: MCF7, 72 h, read-out: Inhibition; method in brief: as §2
PC-3 [8] = assay: Cytotoxicity against human PC3 cells at 10 uM after 72 hrs by Cell Titer 96 Aqueous Non-Radioactive assay; type: functional; conditions: PC-3, 72 h, read-out: Inhibition; method in brief: as §2
[9] = Cytotoxicity against human […]; type: functional
MCF7 [10] = assay: Cytotoxicity against human MCF7 cells at 10 uM after 72 hrs by Cell Titer 96 Aqueous Non-Radioactive assay; type: functional; conditions: MCF7, 72 h, read-out: Inhibition; method in brief: as §2
K562 = assay: Cytotoxicity against human K562 cells; type: functional
PC-3 [11] = assay: Cytotoxicity against human PC3 cells after 72 hrs by Cell Titer 96 Aqueous Non-Radioactive assay; type: functional; conditions: PC-3, 72 h; method in brief: as §3
LOX IMVI = assay: Cytotoxicity against human LOX IMVI cells; type: functional
DU-145 = assay: Cytotoxicity against human DU145 cells; type: functional
[12] = Cytotoxicity against human H520 cells after 72 hrs by Cell Titer 96 Aqueous Non-Radioactive assay; type: functional; conditions: NCI-H520, 72 h; method in brief: as §3
[13] = biological target: DNA topoisomerase 2-alpha (Homo sapiens) (UniProt P11388); assay: Inhibition of topoisomerase 2 assessed as relaxation of supercoiled DNA at 100 uM
Chain of DNA topoisomerase 2-alpha (Homo sapiens) (P11388 whole entry): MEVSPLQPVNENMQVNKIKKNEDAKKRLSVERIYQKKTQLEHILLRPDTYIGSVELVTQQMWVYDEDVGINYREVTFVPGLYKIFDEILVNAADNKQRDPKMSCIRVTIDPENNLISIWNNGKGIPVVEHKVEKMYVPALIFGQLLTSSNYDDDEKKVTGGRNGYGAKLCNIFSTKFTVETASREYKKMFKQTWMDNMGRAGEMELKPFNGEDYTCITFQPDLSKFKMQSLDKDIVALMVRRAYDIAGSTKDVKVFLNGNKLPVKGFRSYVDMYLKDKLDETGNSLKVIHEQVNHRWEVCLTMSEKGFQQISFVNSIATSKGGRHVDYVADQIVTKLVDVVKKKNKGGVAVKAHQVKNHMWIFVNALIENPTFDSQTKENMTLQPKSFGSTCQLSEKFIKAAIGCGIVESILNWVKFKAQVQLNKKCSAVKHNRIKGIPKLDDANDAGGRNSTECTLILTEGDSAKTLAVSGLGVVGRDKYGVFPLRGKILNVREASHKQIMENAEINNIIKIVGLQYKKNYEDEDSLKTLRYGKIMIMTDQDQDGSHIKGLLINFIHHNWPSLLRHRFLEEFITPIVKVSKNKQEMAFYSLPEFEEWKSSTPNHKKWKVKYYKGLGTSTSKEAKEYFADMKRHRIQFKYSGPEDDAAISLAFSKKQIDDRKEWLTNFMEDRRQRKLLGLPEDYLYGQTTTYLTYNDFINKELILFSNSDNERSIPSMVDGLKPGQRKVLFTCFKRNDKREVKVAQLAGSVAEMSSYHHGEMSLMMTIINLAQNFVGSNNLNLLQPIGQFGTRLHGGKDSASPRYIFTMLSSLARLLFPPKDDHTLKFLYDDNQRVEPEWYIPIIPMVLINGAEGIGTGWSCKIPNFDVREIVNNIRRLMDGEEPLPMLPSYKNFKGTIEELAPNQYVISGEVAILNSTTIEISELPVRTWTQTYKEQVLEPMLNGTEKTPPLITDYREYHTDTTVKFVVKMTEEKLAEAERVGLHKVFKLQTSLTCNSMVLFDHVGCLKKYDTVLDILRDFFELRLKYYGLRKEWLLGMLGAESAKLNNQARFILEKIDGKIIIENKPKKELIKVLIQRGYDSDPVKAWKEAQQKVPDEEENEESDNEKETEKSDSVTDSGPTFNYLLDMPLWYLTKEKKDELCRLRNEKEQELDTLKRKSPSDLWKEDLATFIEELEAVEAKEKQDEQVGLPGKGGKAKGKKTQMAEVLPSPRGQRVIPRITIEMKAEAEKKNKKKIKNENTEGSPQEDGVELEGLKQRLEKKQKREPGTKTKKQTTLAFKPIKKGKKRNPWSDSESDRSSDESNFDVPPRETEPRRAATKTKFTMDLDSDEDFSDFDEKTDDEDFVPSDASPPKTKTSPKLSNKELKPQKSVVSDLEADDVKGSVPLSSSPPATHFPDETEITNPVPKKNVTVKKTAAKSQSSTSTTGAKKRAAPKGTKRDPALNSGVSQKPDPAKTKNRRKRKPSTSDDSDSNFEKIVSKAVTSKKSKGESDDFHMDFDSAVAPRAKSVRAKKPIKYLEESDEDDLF

[14] = Inhibition of tubulin polymerization in presence of microtubule-associated proteins; method in brief: as §1
[15] = Cell cycle arrest in mouse tsFT210 cells assessed as accumulation at M phase at 30 uM after 18 hrs by flow cytometry; type: functional, cell-based
Method in brief: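 Murine temperature-sensitive cdc2 mutant tsFT210 cells (from FM3A), kept in RPMI 1640 + 10% FCS at permissive 32 °C; seeded 1x10^5 cells/mL, preincubated 1 h at 32 °C, compound added, 18 h at 32 °C. Microscopy, then propidium iodide (50 μg/mL, 0.1% sodium citrate, 0.2% NP-40) flow cytometry for DNA content; Carnoy-fixed nuclei stained with Hoechst 33258.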

[16] = Antiproliferative activity against mouse tsFT210 cells after 48 hrs by WST-8 assay; type: functional, cell-based; conditions: tsFT210, 48 h
Method in brief: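 tsFT210 cells (temperature-sensitive cdc2 mutant from mouse mammary carcinoma FM3A), kept in RPMI 1640 with 10% fetal calf serum at 32 °C; exponentially growing cells exposed to compound at 32 °C for 48 h, then WST-8 added for 4 h at 37 °C; absorbance at 450 nm read to estimate cell number; IC50 reported.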

[17] = Cell cycle arrest in mouse tsFT210 cells assessed as accumulation at M phase at 100 uM after 18 hrs by flow cytometry; type: functional, cell-based
Method in brief: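 Synchronous-culture assay: tsFT210 cells seeded at 1x10^5 cells/mL, preincubated 1 h at 32 °C, then incubated with compound 18 h at 32 °C; morphology checked by microscopy; DNA content by flow cytometry after staining with 50 μg/mL propidium iodide, 0.1% sodium citrate, 0.2% NP-40; nuclei/chromosomes stained with Hoechst 33258 after KCl swelling and Carnoy fixation.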

Structure (SMILES) | GI50 (CCRF-CEM) | GI50 (OVCAR-3) | GI50 (IGROV-1) | GI50 [1] | percent cell survival at 100 µM (PC-3 [3]) | GI50 (MCF7 [4]) | GI50 (RPMI-8226) | GI50 (UO-31) | GI50 (COLO 205) | GI50 (BT-549) | GI50 (SR) | percent cell survival relative to vehicle at 10 µM [5] | cell survival (% of vehicle control) at 100 µM [6] | GI50 (EKVX) | cell survival (% of vehicle control) at 100 µM (MCF7 [7]) | percent cell survival relative to vehicle control at 10 µM (PC-3 [8]) | GI50 [9] | cell survival (% of vehicle control) at 10 µM (MCF7 [10]) | GI50 (K562) | GI50 (PC-3 [11]) | also measured
COc1ccc2c(C[C@@H]3NC(=O)[C@H]4CCCN4C3=O)c(CC=C(C)C)[nH]c2c1 | 99.4 µM | 85.5 µM | 50 µM | > 100 µM | > 100% | > 100 µM | 92 µM | > 100 µM | > 100 µM | > 100 µM | 76.9 µM | 99.3% | 98.5% | > 100 µM | 99% | > 100% | > 100 µM | > 100% | > 100 µM | > 100 µM | GI50 (MOLT-4): > 100 µM; inhibition [2]: < 2%; GI50 (HT-29): 40.3 µM; GI50 (HOP-92): 16.8 µM; GI50 (LOX IMVI): > 100 µM; GI50 (DU-145): > 100 µM
CC(C)=CCc1[nH]c2ccccc2c1C[C@@H]1NC(=O)[C@H]2CCCN2C1=O | 3.22 µM | 9.69 µM | 11.5 µM | 22.4 µM | 0.2% | – | 5.54 µM | 14.7 µM | 17.7 µM | 13.2 µM | 9.46 µM | 88.3% | 0.1% | 6.9 µM | 0% | 59.3% | 14.9 µM | 73.6% | 20.1 µM | – | GI50 (MOLT-4): 5.96 µM; inhibition [2]: < 2%; GI50 (HT-29): 5.25 µM; GI50 (HOP-92): 1.7 µM; GI50 [12]: 11.9 µM; GI50 (LOX IMVI): 9.23 µM; GI50 (DU-145): 14 µM
COc1cc([C@@H]2c3cc4c(cc3[C@@H](O[C@@H]3O[C@@H]5CO[C@@H](C)O[C@H]5[C@H](O)[C@H]3O)[C@H]3COC(=O)[C@H]23)OCO4)cc(OC)c1O [ETOPOSIDE] | – | – | – | – | – | 55.6 µM | – | – | – | – | – | – | – | – | – | – | – | – | – | 11.1 µM | GI50 [12]: 8.7 µM
COc1ccc2c(C[C@H]3NC(=O)[C@H]4CCCN4C3=O)c(CC=C(C)C)[nH]c2c1 | > 25 µM | > 25 µM | > 25 µM | > 25 µM | 83.7% | > 25 µM | > 25 µM | > 25 µM | > 25 µM | > 25 µM | > 25 µM | 81.7% | 75.2% | > 25 µM | > 100% | > 100% | > 25 µM | > 100% | > 25 µM | > 25 µM | GI50 (MOLT-4): > 25 µM; Activity [13]: inactive; GI50 (HOP-92): 23.1 µM; GI50 (LOX IMVI): > 25 µM; IC50 [14]: > 700 µM; GI50 (DU-145): > 25 µM
CC(C)=CCc1[nH]c2ccccc2c1C[C@H]1NC(=O)[C@H]2CCCN2C1=O | 25.1 µM | 38.2 µM | 16 µM | 29 µM | 78.9% | 40 µM | 12.9 µM | 12.6 µM | 21.2 µM | 7.21 µM | 12.1 µM | > 100% | 99.8% | 39.4 µM | > 100% | 95.8% | 11.9 µM | > 100% | 25.8 µM | 21.2 µM | GI50 (MOLT-4): 21 µM; Activity [13]: inactive; GI50 (HT-29): 37.5 µM; GI50 (LOX IMVI): > 50 µM; IC50 [14]: > 700 µM; GI50 (DU-145): > 50 µM
COc1ccc2c(C[C@@H]3NC(=O)[C@@H]4CCCN4C3=O)c(CC=C(C)C)[nH]c2c1 [TRYPROSTATIN A] | > 100 µM | > 100 µM | 90.5 µM | 11.3 µM | 95.6% | > 100 µM | 37.1 µM | > 100 µM | > 100 µM | 79.7 µM | 5.68 µM | 80.1% | 79.4% | > 100 µM | 95% | 99.2% | > 100 µM | > 100% | 2.73 µM | 94 µM | Activity [15]: Active; GI50 (HOP-92): 21.2 µM; IC50 [16]: 68 µM; GI50 (LOX IMVI): > 100 µM; IC50 [14]: 250 µM; GI50 (DU-145): > 100 µM
COc1ccc2c(C[C@@H]3NC(=O)[C@H](Cc4ccccc4)NC3=O)c[nH]c2c1 | – | – | – | – | – | – | – | – | – | – | – | – | – | – | – | – | – | – | – | – | Activity [17]: Active; IC50 [16]: 100 µM
